For test [1], the target named is T1, Phosphatidylinositol 4-kinase, PI4K (Homo sapiens) (UniProt Q9BTU6+Q8TCG2+Q9UBF8+P42356). As to the kind of experiment: Percent relative rate of phosphorylation was determined using human erythrocyte PI 4-kinase. The test is classed as functional. In a few lines: (§1)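 Enzyme was extracted with Triton X-100 from human erythrocyte membranes and purified about 90-fold. Substrate at 200 μM final was tested in mixed micelles with 0.3% Triton X-100, 100 μM [γ-32P]ATP, 15 mM MgCl2, 1 mM EGTA, 1 mM DTT, 0.1 M NaCl and 50 mM HEPES pH 7.4 at 30 °C. Reactions were stopped with acidified CHCl3/MeOH, and organic-phase 32P was counted. Rates were expressed relative to mammalian PI, triplicate, mean ± SE.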
T1 sequence (P42356 whole entry, looked up): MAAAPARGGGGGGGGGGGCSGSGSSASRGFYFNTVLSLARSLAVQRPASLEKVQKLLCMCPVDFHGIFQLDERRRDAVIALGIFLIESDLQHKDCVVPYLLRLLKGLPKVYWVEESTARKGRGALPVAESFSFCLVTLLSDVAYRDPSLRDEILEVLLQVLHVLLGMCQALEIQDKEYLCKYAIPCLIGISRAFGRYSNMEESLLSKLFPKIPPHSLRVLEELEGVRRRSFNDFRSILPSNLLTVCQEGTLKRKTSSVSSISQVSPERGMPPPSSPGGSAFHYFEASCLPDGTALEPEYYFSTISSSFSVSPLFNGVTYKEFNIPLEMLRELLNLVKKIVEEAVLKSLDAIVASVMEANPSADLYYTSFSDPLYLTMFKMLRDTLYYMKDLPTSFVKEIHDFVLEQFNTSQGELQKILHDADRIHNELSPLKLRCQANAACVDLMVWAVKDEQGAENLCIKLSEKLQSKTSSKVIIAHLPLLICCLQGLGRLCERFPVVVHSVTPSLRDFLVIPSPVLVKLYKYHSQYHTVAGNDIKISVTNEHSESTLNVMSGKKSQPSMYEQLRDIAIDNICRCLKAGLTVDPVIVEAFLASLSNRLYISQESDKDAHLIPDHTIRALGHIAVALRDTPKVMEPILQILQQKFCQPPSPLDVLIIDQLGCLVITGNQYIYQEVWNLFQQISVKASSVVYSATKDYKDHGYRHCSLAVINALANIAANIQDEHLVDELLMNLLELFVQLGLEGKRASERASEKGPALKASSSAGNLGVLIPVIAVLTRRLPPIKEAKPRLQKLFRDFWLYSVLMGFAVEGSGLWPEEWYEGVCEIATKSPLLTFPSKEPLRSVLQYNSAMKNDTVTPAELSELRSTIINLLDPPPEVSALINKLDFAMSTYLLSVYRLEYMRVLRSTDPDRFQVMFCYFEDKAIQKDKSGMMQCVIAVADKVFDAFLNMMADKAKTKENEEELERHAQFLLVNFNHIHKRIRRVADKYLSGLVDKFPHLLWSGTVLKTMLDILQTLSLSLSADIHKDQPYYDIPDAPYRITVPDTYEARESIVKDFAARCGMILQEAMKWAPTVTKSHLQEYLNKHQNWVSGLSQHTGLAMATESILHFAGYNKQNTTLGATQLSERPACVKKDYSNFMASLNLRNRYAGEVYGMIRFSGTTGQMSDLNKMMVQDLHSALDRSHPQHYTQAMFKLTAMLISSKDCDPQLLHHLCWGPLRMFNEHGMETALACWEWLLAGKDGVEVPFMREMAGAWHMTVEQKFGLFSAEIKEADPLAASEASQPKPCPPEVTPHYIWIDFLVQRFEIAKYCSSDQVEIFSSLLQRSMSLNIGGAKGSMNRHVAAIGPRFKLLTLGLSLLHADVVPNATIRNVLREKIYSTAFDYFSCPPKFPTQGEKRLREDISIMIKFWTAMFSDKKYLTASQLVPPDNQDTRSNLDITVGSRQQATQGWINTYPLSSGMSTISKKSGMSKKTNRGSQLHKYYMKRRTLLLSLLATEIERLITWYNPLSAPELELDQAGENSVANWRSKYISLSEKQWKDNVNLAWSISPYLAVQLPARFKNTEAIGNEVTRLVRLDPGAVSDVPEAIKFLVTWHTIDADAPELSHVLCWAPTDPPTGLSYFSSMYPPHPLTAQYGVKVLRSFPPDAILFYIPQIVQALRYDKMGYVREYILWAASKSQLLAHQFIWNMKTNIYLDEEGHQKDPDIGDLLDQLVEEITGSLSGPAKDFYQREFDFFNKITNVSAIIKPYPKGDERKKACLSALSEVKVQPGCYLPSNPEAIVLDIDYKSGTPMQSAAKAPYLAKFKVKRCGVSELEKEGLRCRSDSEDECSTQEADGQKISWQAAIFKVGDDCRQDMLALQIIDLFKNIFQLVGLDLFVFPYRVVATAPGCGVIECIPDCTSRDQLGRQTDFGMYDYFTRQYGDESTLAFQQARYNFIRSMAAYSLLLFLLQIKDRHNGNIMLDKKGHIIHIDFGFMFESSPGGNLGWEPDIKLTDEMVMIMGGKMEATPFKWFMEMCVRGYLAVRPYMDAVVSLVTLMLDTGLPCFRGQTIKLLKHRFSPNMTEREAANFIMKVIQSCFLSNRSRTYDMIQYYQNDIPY
T1 sequence (Q8TCG2 whole entry, looked up): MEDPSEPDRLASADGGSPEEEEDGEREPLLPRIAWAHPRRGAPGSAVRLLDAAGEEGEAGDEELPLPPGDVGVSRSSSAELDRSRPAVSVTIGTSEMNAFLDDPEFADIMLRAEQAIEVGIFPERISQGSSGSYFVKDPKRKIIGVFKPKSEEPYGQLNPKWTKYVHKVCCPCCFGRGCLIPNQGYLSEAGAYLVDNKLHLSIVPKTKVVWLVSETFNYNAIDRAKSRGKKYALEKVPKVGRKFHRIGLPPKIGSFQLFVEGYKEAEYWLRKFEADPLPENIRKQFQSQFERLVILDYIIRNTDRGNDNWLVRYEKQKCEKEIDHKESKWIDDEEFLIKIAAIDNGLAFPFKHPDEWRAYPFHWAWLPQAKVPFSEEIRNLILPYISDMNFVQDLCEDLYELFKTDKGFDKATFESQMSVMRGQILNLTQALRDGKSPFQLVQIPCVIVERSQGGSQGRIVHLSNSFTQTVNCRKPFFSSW
T1 sequence (Q9BTU6 whole entry, looked up): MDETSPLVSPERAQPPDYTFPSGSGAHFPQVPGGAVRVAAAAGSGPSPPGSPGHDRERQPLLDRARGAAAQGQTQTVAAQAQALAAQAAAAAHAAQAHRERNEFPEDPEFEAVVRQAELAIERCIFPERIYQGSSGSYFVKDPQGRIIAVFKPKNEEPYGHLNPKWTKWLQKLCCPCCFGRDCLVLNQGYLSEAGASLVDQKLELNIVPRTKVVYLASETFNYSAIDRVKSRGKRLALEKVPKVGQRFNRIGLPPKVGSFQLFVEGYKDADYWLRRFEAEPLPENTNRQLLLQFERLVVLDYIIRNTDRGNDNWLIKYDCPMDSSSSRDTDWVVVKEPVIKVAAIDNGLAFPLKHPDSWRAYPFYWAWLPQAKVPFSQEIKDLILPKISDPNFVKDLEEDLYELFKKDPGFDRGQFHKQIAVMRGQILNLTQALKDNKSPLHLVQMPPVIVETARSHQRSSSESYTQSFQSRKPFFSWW
T1 sequence (Q9UBF8 whole entry, looked up): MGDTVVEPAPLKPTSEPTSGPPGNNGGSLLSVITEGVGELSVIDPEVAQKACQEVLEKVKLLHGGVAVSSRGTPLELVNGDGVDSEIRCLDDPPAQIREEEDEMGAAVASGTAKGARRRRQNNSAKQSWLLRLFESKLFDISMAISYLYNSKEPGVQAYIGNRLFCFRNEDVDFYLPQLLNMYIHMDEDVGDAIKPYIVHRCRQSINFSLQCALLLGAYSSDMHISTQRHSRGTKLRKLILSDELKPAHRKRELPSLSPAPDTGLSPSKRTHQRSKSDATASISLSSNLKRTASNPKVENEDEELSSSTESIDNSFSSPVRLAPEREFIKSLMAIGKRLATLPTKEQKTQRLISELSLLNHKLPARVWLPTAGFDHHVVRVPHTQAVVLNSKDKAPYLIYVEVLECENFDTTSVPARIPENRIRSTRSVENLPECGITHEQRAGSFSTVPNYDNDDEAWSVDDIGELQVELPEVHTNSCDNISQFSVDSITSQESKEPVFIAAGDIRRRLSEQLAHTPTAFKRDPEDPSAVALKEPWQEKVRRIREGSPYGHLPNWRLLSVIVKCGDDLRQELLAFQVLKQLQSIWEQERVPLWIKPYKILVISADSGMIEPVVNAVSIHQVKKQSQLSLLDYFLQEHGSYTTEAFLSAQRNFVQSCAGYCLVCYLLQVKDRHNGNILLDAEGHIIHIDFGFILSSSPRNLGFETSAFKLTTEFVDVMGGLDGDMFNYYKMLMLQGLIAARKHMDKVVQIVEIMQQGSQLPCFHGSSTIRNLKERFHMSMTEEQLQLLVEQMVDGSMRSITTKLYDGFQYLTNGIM

The target of test [2] is T1, Phosphatidylinositol 4-kinase, PI4K (Homo sapiens). Kind of test: Rate of phosphorylation was determined with that of mammalian PI using human erythrocyte PI 4-kinase at 200 uM substrate. The test is classed as functional. In a few lines:
as §1

The molecule `CCCCC/C=C/C/C=C/C/C=C/C/C=C/CCCC(=O)OC(COC(=O)CCCCCCCCCCCCCCCCC)COP(=O)(O)OC1C(O)C(O)C(O)C(O)C1O` (stereo not given) came in with a Relative rate in test [1] of 100%. In addition, in test [2], the Rate of formation stood at 23.5 pmol/min.
Regarding `CCCCCCCCCCCCCCCC(=O)OCC(COP(=O)(O)OC1C(O)C(O)C(O)C(O)C1O)OC(=O)CCCCCCCCCCCCCCC` (stereo in doubt; 10a), in test [1], the Relative rate stood at 106%. For the same molecule, the Rate of formation in test [2] was found to be 24.9 pmol/min.
Regarding `CCCCCCCCCCCCCCCC(=O)OCC(COP(=O)(O)OC1C(O)C(O)C(O)C(O)C1O)OC(=O)CCCCCCCCCCCCCCC` (stereo in doubt; 10b), the Relative rate in test [1] stood at 100%. For the same molecule, the Rate of formation in test [2] came to 23.5 pmol/min.
For `CCCCCCCCCCCCCCCC(=O)OCC(COP(=O)(O)OC1C(O)C(O)C(O)C(O)C1O)OC(=O)CCCCCCCCCCCCCCC` (stereo in doubt; 10c), the Relative rate in test [1] came out at 4.3%. Moreover, in test [2], the Rate of formation turned out to be 1.01 pmol/min.
The molecule `CCCCCCCCCCCCCCCC(=O)OCC(COP(=O)(O)OC1C(O)C(O)C(O)C(O)C1O)OC(=O)CCCCCCCCCCCCCCC` (stereo in doubt; 10d) had a Relative rate in test [1] of 3.2%. This molecule also came in with a Rate of formation in test [2] of 0.76 pmol/min.

(Values after ChEMBL document CHEMBL1124820, “Total synthesis of the four stereoisomers of dihexadecanoyl phosphatidylinositol and the substrate stereospecificity of human erythrocyte membrane phosphatidylinositol 4-kinase” (J Med Chem, 1990).)
